The source made the active and inactive calls. The rule behind the calls is not given here.
Key:
[1] = tested on: A549; assay: Cytotoxicity against human A549 cells after 48 hrs by sulforhodamine B assay; assay type: functional; details: A549, 48 h
Method in brief: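 Cells were grown in RPMI 1640 with 10% FBS and 2 mM L-glutamine, plated at densities set by doubling time, and pre-incubated 24 h at 37 °C, 5% CO2. Drugs were tested at 0.1, 1, 10 and 100 µM in triplicate wells for 48 h continuous exposure. Cells were fixed with 10% TCA (final) and stained with 0.4% SRB. A540 was read against a 690 nm reference, and percent growth was calculated relative to control. Experiments were repeated three times.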

[2] = tested on: HOP-62; assay: Cytotoxicity against human HOP62 cells after 48 hrs by sulforhodamine B assay; assay type: functional; details: HOP-62, 48 h
Method in brief: (§1)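 Run by the NCI 60-cell-line screen. A one-dose pre-test was done first, followed by the main test over a 5-log dose range (10^-4 to 10^-8 M). Results are reported as log molar GI50 (50% net growth inhibition), TGI (total growth inhibition) and LC50 (50% net cell death), with mean-graph midpoints across all lines.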

[3] = tested on: NCI-H322M; assay: Cytotoxicity against human NCI-H322M cells after 48 hrs by sulforhodamine B assay; assay type: functional; method in brief: as §1
[4] = tested on: COLO 205; assay: Cytotoxicity against human COLO205 cells after 48 hrs by sulforhodamine B assay; assay type: functional; details: COLO 205, 48 h; method in brief: as §1
[5] = tested on: HCC 2998; assay: Cytotoxicity against human HCC2998 cells after 48 hrs by sulforhodamine B assay; assay type: functional; details: HCC 2998, 48 h; method in brief: as §1
[6] = tested on: HCT-116; assay: Cytotoxicity against human HCT116 cells after 48 hrs by sulforhodamine B assay; assay type: functional; details: HCT-116, 48 h; method in brief: as §1
[7] = tested on: DU-145; assay: Cytotoxicity against human DU145 cells after 48 hrs by sulforhodamine B assay; assay type: functional; details: DU-145, 48 h; method in brief: as §1
[8] = tested on: SF-268; assay: Cytotoxicity against human SF268 cells after 48 hrs by sulforhodamine B assay; assay type: functional; details: SF-268, 48 h; method in brief: as §1
[9] = tested on: SF-539; assay: Cytotoxicity against human SF539 cells after 48 hrs by sulforhodamine B assay; assay type: functional; details: SF-539, 48 h; method in brief: as §1
[10] = tested on: IGROV-1; assay: Cytotoxicity against human IGROV1 cells after 48 hrs by sulforhodamine B assay; assay type: functional; details: IGROV-1, 48 h; method in brief: as §1
[11] = tested on: OVCAR-8; assay: Cytotoxicity against human OVCAR8 cells after 48 hrs by sulforhodamine B assay; assay type: functional; details: OVCAR-8, 48 h; method in brief: as §1
[12] = tested on: 786-0; assay: Cytotoxicity against human 786-0 cells after 48 hrs by sulforhodamine B assay; assay type: functional; details: 786-0, 48 h; method in brief: as §1
[13] = tested on: TK-10; assay: Cytotoxicity against human TK10 cells after 48 hrs by sulforhodamine B assay; assay type: functional; details: TK-10, 48 h
Method in brief: (§2)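 NCI 60-cell-line panel screen of human tumor lines: a one-dose pre-test, then the main test over a 5-log range (10^-4–10^-8 M). GI50, TGI and LC50 are reported as log molar concentrations for 50% net growth inhibition, total growth inhibition and 50% net cell death. Mean graph midpoints are also calculated.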

[14] = tested on: T47D; assay: Cytotoxicity against human T47D cells after 48 hrs by sulforhodamine B assay; assay type: functional; method in brief: as §2
[15] = tested on: MCF7; assay: Cell cycle arrest in human MCF7 cells assessed as accumulation at G0 phase at 5 uM after 24 hrs using propidium iodide staining by flow cytometry relative to control; assay type: functional
Method in brief: (§3)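 MCF-7 cells were seeded at 5×10^5 per 60 mm dish and grown 24 h. They were then exposed to 5 uM compound for a further 24 h, with untreated control cells alongside. Cells were trypsinised, fixed in ice-cold 70% ethanol (4 °C, 30 min), treated with 1 mg/ml RNase A (37 °C, 30 min) and stained with propidium iodide/citrate/Triton solution. DNA content was read by flow cytometry on 20,000 events.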

[16] = tested on: MCF7; assay: Cell cycle arrest in human MCF7 cells assessed as accumulation at G1 phase at 5 uM after 24 hrs using propidium iodide staining by flow cytometry relative to control; assay type: functional; method in brief: as §3
[17] = target: Tubulin (Homo sapiens) (UniProt P68371+Q9H4B7+P0DPH7+P68366+Q13509+Q71U36+P04350+Q3ZCM7+P07437+P68363+Q9BQE3+Q6PEY2+Q13885+Q9BVA1+Q9BUF5); assay: Inhibition of tubulin polymerization in human MCF7 cells assessed as disrupted microtubule organization at 5 uM after 48 hrs by microscopic analysis; assay type: cell-based
Method in brief: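 MCF-7 cells on coverslips incubated 48 h with or without compound. Fixed in 3% paraformaldehyde/0.02% glutaraldehyde, permeabilized in -20 °C methanol, blocked with 1% BSA. Stained with mouse monoclonal anti-tubulin and FITC secondary; confocal imaging to judge microtubule network integrity.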

[18] = tested on: MCF7; assay: Cytotoxicity against human MCF7 cells at 5 uM after 24 hrs by MTT assay
[19] = read-out: pLC50 (the source's name) (converted)

Q: For `COc1cc(C2NC(=O)c3ccccc3N2)ccc1OCCCCCOc1c(OC)cc(C2=NOC(c3cc(OC)c(OC)c(OC)c3)C2)cc1OC` (stereo unspecified), which LC50 [1] is on record?
A: Its LC50 is > 100 µM.

Q: What about the GI50 ([1]; read-out: pGI50 (converted)) of the same molecule?
A: Its GI50 is 0.324 µM.

Q: What about the TGI ([1]; read-out: pTGI) of the same molecule?
A: The TGI was > 100 µM.

Q: And the GI50 [2]?
A: The GI50 was 19.1 µM.

Q: What about the CC50 [2, 19] of the same molecule?
A: The CC50 was > 100 µM.

Q: What about the TGI ([2]; read-out: pTGI (converted)) of the same molecule?
A: Its TGI is 81.3 µM.

Q: And the GI50 [3]?
A: The GI50 was > 100 µM.

Q: What about the CC50 [3, 19] of the same molecule?
A: The CC50 was > 100 µM.

Q: And the TGI ([3]; read-out: pTGI)?
A: The TGI was > 100 µM.

Q: And the GI50 [4]?
A: The GI50 was 34.7 µM.

Q: And the CC50 [4, 19]?
A: The CC50 was > 100 µM.

Q: What about the TGI ([4]; read-out: pTGI) of the same molecule?
A: The TGI was > 100 µM.

Q: What about the GI50 [5] of the same molecule?
A: Its GI50 is 19.1 µM.

Q: And the CC50 [5, 19]?
A: The CC50 was > 100 µM.

Q: And the TGI ([5]; read-out: pTGI (converted))?
A: The TGI was 52.5 µM.

Q: And the GI50 [6]?
A: The GI50 was 0.708 µM.

Q: What about the CC50 [6, 19] of the same molecule?
A: Its CC50 is > 100 µM.

Q: And the TGI ([6]; read-out: pTGI (converted))?
A: The TGI was 40.7 µM.

Q: What about the GI50 [7] of the same molecule?
A: Its GI50 is 22.4 µM.

Q: What about the CC50 [7, 19] of the same molecule?
A: The CC50 was > 100 µM.

Q: What about the TGI ([7]; read-out: pTGI) of the same molecule?
A: The TGI was > 100 µM.

Q: And the GI50 [8]?
A: Its GI50 is 21.4 µM.

Q: And the CC50 [8, 19]?
A: Its CC50 is > 100 µM.

Q: What about the TGI ([8]; read-out: pTGI) of the same molecule?
A: Its TGI is > 100 µM.

Q: What about the GI50 [9] of the same molecule?
A: Its GI50 is 17.8 µM.

Q: What about the CC50 [9, 19] of the same molecule?
A: Its CC50 is > 100 µM.

Q: What about the TGI ([9]; read-out: pTGI (converted)) of the same molecule?
A: Its TGI is 89.1 µM.

Q: And the GI50 [10]?
A: The GI50 was 1.12 µM.

Q: And the CC50 [10, 19]?
A: Its CC50 is > 100 µM.

Q: And the TGI ([10]; read-out: pTGI (converted))?
A: Its TGI is 50.1 µM.

Q: What about the LC50 [11] of the same molecule?
A: Its LC50 is > 100 µM.

Q: And the GI50 ([11]; read-out: pGI50 (converted))?
A: The GI50 was 24.5 µM.

Q: And the TGI ([11]; read-out: pTGI)?
A: The TGI was > 100 µM.

Q: And the GI50 [12]?
A: The GI50 was 23.4 µM.

Q: And the CC50 [12, 19]?
A: Its CC50 is > 100 µM.

Q: What about the TGI ([12]; read-out: pTGI (converted)) of the same molecule?
A: The TGI was 61.7 µM.

Q: And the GI50 [13]?
A: Its GI50 is > 100 µM.

Q: What about the CC50 [13, 19] of the same molecule?
A: The CC50 was > 100 µM.

Q: And the TGI ([13]; read-out: pTGI)?
A: The TGI was > 100 µM.

Q: What about the GI50 [14] of the same molecule?
A: The GI50 was 0.191 µM.

Q: What about the CC50 [14, 19] of the same molecule?
A: The CC50 was > 100 µM.

Q: And the TGI ([14]; read-out: pTGI)?
A: The TGI was > 100 µM.

Q: And the Activity [15]?
A: Its Activity is 1.57%.

Q: And the Activity [16]?
A: The Activity was 32.15%.

Q: And the inhibition [17]?
A: Its inhibition is “Active”.

Q: What about the Activity [18] of the same molecule?
A: The Activity was “Active”.

From ChEMBL document CHEMBL1667760, “Synthesis and biological evaluation of 3,5-diaryl isoxazoline/isoxazole linked 2,3-dihydroquinazolinone hybrids as anticancer agents” (2011)
